From ChEMBL document CHEMBL2424573 (J Med Chem, 2013)
pEC50, pIC50, pKi: −log10 of the molar value.

Legend:
[1] = system: Human immunodeficiency virus 1; experiment: Ratio of EC50 for wild type HIV1 ERS104pre to EC50 for multidrug-resistant HIV1 TM harboring L10I/K14R/R41K/M46L/I54V/L63P/A71V/V82A/L90M/I93L protease-encoding region mutant; type: functional
Method in brief: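 Antiviral EC50 was measured against wild-type HIV-1ERS104pre and against multidrug-resistant isolates. The fold change is the EC50 for each isolate divided by the wild-type EC50. Assays were run in duplicate. Values are means (±1 standard deviation) from two or three independent experiments.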

[2] = system: Human immunodeficiency virus 1; experiment: Ratio of EC50 for wild type HIV1 ERS104pre to EC50 for multidrug-resistant HIV1 C harboring L10I/I15V/K20R/L24I/M36I/M46L/I54V/I62V/L63P/K70Q/V82A/L89M protease-encoding region mutant; type: functional
[3] = system: Human immunodeficiency virus 1; experiment: Ratio of EC50 for wild type HIV1 ERS104pre to EC50 for multidrug-resistant HIV1 G harboring L10I/V11I/T12E/I15V/L19I/R41K/M46L/L63P/A71T/V82A/L90M protease-encoding region mutant; type: functional
[4] = system: Human immunodeficiency virus 1; experiment: Antiviral activity against multidrug-resistant HIV1 TM harboring L10I/K14R/R41K/M46L/I54V/L63P/A71V/V82A/L90M/I93L protease-encoding region mutant infected in human PHA-PBMC cells assessed as inhibition of p24 Gag protein production; type: functional, organism-based; details: Human immunodeficiency virus 1, TM
Method in brief: (§1)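 EC50 was determined against each clinical isolate and wild-type HIV-1ERS104pre. Assays were run in duplicate, and values are means (±1 standard deviation) of two or three independent experiments.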

[5] = system: Human immunodeficiency virus 1; experiment: Antiviral activity against wild type HIV1 ERS104pre infected in human PHA-PBMC cells assessed as inhibition of p24 Gag protein production; type: functional, organism-based; details: Human immunodeficiency virus 1, ERS104pre; method in brief: as §1
[6] = system: Human immunodeficiency virus 1; experiment: Antiviral activity against multidrug-resistant HIV1 C harboring L10I/I15V/K20R/L24I/M36I/M46L/I54V/I62V/L63P/K70Q/V82A/L89M protease-encoding region mutant infected in human PHA-PBMC cells assessed as inhibition of p24 Gag protein production; type: functional, organism-based; details: Human immunodeficiency virus 1, C; method in brief: as §1
Protease [7] = target: T1, Protease (Human immunodeficiency virus 1, UniProt Q9YQ12); experiment: Inhibition of HIV1 protease
[8] = system: Human immunodeficiency virus 1; experiment: Antiviral activity against HIV1 LAV; type: functional, organism-based; details: Human immunodeficiency virus 1, LAV
[9] = system: Human immunodeficiency virus 1; experiment: Antiviral activity against HIV1 LAI infected in human MT2 cells by MTT assay; type: functional, organism-based; details: Human immunodeficiency virus 1, LAI
Method in brief: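 MT-2 human T-lymphoid cells (2 × 10^3) were exposed to 100 TCID50 of HIV-1LAI and cultured in the presence of protease inhibitor. IC50 was determined by MTT assay and reported as the mean of at least two experiments.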

Protease [10] = target: T1, Protease; experiment: Inhibition of HIV1 LAI protease by fluorescence assay
[11] = system: Human immunodeficiency virus 1; experiment: Ratio of amprenavir EC50 to compound EC50 for wild type HIV-1 ERS104pre; type: functional
[12] = system: Human immunodeficiency virus 1; experiment: Antiviral activity against multidrug-resistant HIV1 G harboring L10I/V11I/T12E/I15V/L19I/R41K/M46L/L63P/A71T/V82A/L90M protease-encoding region mutant infected in human PHA-PBMC cells assessed as inhibition of p24 Gag protein production.; type: functional, organism-based; details: Human immunodeficiency virus 1, G; method in brief: as §1

T1 sequence (Q9YQ12 whole entry): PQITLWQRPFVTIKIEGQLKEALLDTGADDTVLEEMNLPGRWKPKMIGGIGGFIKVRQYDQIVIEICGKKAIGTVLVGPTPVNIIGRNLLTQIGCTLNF

CC(C)CN(C[C@@H](O)[C@H](Cc1ccccc1)NC(=O)O[C@H]1CCOC1)S(=O)(=O)c1ccc(N)cc1
Ratio EC50 [1]: 16 | Ratio EC50 [2]: 12 | Ratio EC50 [3]: 16 | pEC50 [4]: 6.35 | pEC50 [5]: 7.55 | pEC50 [6]: 6.49

COc1ccc(S(=O)(=O)N(CC(C)C)C[C@@H](O)[C@H](Cc2ccccc2)NC(=O)O[C@H]2CO[C@H]3O[C@@H]4OCC[C@@H]4[C@H]32)cc1
pKi (Protease [7]): 11.23 | pIC50 [8]: 8.74

COc1ccc(S(=O)(=O)N(CC(C)C)C[C@@H](O)[C@H](Cc2ccccc2)NC(=O)O[C@@H]2COC[C@@H]3O[C@H]4OCC[C@H]4[C@@H]32)cc1
pIC50 [9]: 6.59 | pKi (Protease [10]): 8.51

COc1ccc(S(=O)(=O)N(CC(C)C)C[C@@H](O)[C@H](Cc2ccccc2)NC(=O)O[C@H]2CS(=O)(=O)C[C@H]3O[C@@H]4OCC[C@@H]4[C@@H]23)cc1
pIC50 [9]: < 6.00 | pKi (Protease [10]): 9.22

COc1ccc(S(=O)(=O)N(CC(C)C)C[C@@H](O)[C@H](Cc2ccccc2)NC(=O)O[C@@H]2CS(=O)(=O)C[C@@H]3O[C@H]4OCC[C@H]4[C@@H]32)cc1
pIC50 [9]: < 6.00 | pKi (Protease [10]): 7.98

COc1ccc(S(=O)(=O)N(CC(C)C)C[C@@H](O)[C@H](Cc2ccccc2)NC(=O)O[C@H]2CCC[C@H]3O[C@@H]4OCC[C@@H]4[C@@H]23)cc1
pIC50 [9]: 8.72 | Ratio EC50 [1]: 4 | Ratio EC50 [2]: 2 | Ratio EC50 [3]: 3 | Ratio EC50 [11]: 10 | pEC50 [12]: 7.92 | pEC50 [4]: 7.80 | pEC50 [5]: 8.44 | pEC50 [6]: 8.10 | pKi (Protease [10]): 11.00

COc1ccc(S(=O)(=O)N(CC(C)C)C[C@@H](O)[C@H](Cc2ccccc2)NC(=O)O[C@@H]2CCC[C@@H]3O[C@H]4OCC[C@H]4[C@@H]32)cc1
pIC50 [9]: 6.62 | pKi (Protease [10]): 9.35

COc1ccc(S(=O)(=O)N(CC(C)C)C[C@@H](O)[C@H](Cc2ccccc2)NC(=O)O[C@H]2CC(C)(C)C[C@H]3O[C@@H]4OCC[C@@H]4[C@@H]23)cc1
pKi (Protease [10]): 8.06

COc1ccc(S(=O)(=O)N(CC(C)C)C[C@@H](O)[C@H](Cc2ccccc2)NC(=O)O[C@@H]2CC(C)(C)C[C@@H]3O[C@H]4OCC[C@H]4[C@@H]32)cc1
pKi (Protease [10]): 6.86

COc1ccc(S(=O)(=O)N(CC(C)C)C[C@@H](O)[C@H](Cc2ccccc2)NC(=O)O[C@H]2CCC[C@H]3O[C@@H]4OCCC[C@@H]4[C@@H]23)cc1
pIC50 [9]: 7.32 | pKi (Protease [10]): 9.39

COc1ccc(S(=O)(=O)N(CC(C)C)C[C@@H](O)[C@H](Cc2ccccc2)NC(=O)O[C@H]2COC[C@H]3O[C@@H]4OCC[C@@H]4[C@@H]23)cc1
pIC50 [9]: 8.35 | Ratio EC50 [2]: 4 | Ratio EC50 [3]: 10 | pEC50 [12]: 7.10 | pEC50 [5]: 8.08 | pEC50 [6]: 7.48 | pKi (Protease [10]): 10.68
